From ChEMBL document CHEMBL5038608, “Design, synthesis, and biological evaluation of novel pyrrolidinone small-molecule Formyl peptide receptor 2 agonists” (Eur J Med Chem, 2021)
≈ marks a conversion by molar mass, not a printed value. Calls of active or inactive are those of the source. No cut-off for these calls is given here.

Columns and labels:
[1] = target: T1, N-formyl peptide receptor 2 (Homo sapiens) (UniProt P25090); test: Agonist activity at FPRL1 (unknown origin) expressed in CHO-K1 cells assessed as stimulation of beta-arrestin recruitment […] incubated for 150 mins by beta-galactosidase based PathHunter assay; format: functional, cell-based
T1 sequence (whole entry): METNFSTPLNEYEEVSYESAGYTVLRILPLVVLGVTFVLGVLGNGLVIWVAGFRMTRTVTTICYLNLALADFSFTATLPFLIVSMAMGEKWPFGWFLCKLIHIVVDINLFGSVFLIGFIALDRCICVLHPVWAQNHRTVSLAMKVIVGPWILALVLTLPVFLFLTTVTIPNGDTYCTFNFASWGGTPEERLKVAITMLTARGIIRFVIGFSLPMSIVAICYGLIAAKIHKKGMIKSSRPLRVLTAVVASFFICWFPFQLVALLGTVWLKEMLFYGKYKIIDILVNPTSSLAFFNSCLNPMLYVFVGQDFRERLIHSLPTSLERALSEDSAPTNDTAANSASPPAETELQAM
Outline: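 PathHunter CHO-K1 FPRL1 cells carry complementing β-galactosidase fragments. Plated at 5000/well, held 1 h RT, then overnight at 37 °C. Compounds were half-log serially diluted from 10 mM stocks in PBS. Stimulation 150 min at 37 °C; W-peptide (WKYMVm, 100 nM) was the high control. Detection reagent added for 60 min RT in the dark, with chemiluminescence read-out.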

[2] = target: T1, N-formyl peptide receptor 2 (Homo sapiens); test: (§1) Agonist activity at FPRL1 (unknown origin) expressed in CHO-K1 cells assessed as stimulation of beta-arrestin recruitment incubated for 150 mins by beta-galactosidase based PathHunter assay; format: functional, cell-based
Outline: (§2)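 PathHunter CHO-K1 FPRL1 cells expressing β-gal enzyme-fragment complementation, 5000 cells/well, held overnight at 37 °C. Stimulated with half-log serial dilutions of compounds (10 mM stocks in PBS) for 150 min at 37 °C. High control was WKYMVm at 100 nM. Detection reagent added for 60 min at RT in the dark, then chemiluminescence read.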

[3] = Microsomal stability in mouse liver microsomes assessed as half life at 1 uM preincubated for 5 mins followed by NADPH regenerating system addition measured after 30 mins by LC-MS/MS analysis; format: ADME, Microsome; settings: t1/2, time 35 min
Outline: (§3)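 Human or mouse liver microsomes (0.2 mg/mL protein) with compound at 1 µM final, pre-incubated 5 min at 37 °C. Reaction started with NADPH generating solution and agitated at 37 °C, with samples quenched up to 30 min. Centrifuged; supernatant analysed in triplicate by LC-MS.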

[4] = Kinetic solubility of compound in PBS at pH 7.4 by UV-VIS absorption spectrophotometry analysis; format: physicochemical; settings: PBS, read-out: Kinetic_solubility
Outline: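 A 10 mM DMSO stock was diluted into PBS pH 7.4 at a target of 200 µM (final PBS:DMSO 98:2), in triplicate. Agitated 500 rpm for 90 min, then filtered. Filtrate diluted to PBS:DMSO 80:20 and its UV absorbance compared against a 200–6.75 µM standard series to give the concentration remaining in solution.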

[5] = Distribution coefficient, logD of compound at pH 7.4 by shake flask method based LC-MS/MS analysis; format: physicochemical; settings: octanol/water, read-out: logD
Outline: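 Shake-flask method: compound diluted from 10 mM DMSO stock into equal volumes of octanol and PBS, final concentration 100 µM. Shaken 12 h, then centrifuged. Both layers analysed in triplicate by LC-MS/MS (MRM, C8 UPLC). LogD = log10 of the octanol/buffer peak-area ratio.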

[6] = Microsomal stability in human liver microsomes assessed as half life at 1 uM preincubated for 5 mins followed by NADPH regenerating system addition measured after 30 mins by LC-MS/MS analysis; format: ADME, Microsome; settings: t1/2, time 35 min; outline: as §3
[7] = target: T2, N-formyl peptide receptor 2 (Homo sapiens, UniProt P25090); test: Agonist activity at FPRL1 (unknown origin) expressed in CHO-K1 cells assessed as increase in calcium mobilization incubated for 2.5 hrs by cellular based FLIPR assay; format: functional, cell-based; settings: read-out: EC50
T2 sequence (P25090 whole entry): T1 sequence (whole entry)
Outline: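 CHO-K1 cells overexpressing hFPR2, plated at 20,000 cells/well in F-12 with 10% FBS and held overnight at 37 °C. Loaded with FLIPR Calcium 6 dye for 2 h at 37 °C, then 30 min at RT in the dark. Compounds were half-log serially diluted from 10 mM stocks in HBSS/20 mM HEPES. Cytosolic Ca2+ rise read on FLIPR Tetra. WKYMVm served as control.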

fMet-Leu-Phe receptor = target: T3, fMet-Leu-Phe receptor (Homo sapiens, UniProt P21462); test: Agonist activity at human FPR1 expressed in HEK293-A cells assessed as ERK phosphorylation level incubated for 5 mins by ELISA assay; format: functional, cell-based
T3 sequence (P21462 whole entry): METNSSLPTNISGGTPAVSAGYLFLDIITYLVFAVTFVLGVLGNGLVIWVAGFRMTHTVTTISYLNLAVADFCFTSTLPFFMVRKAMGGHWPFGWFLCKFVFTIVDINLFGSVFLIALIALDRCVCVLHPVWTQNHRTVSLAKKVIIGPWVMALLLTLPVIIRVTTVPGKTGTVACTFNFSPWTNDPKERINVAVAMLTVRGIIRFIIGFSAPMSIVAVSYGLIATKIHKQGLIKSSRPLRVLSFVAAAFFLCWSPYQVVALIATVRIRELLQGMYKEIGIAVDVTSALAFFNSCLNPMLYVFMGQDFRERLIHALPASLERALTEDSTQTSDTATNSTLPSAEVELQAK
Outline: (§4)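 HEK293A cells stably transfected with human FPR1 or FPR2, seeded at 2 × 10⁴/well and grown 48 h. Serum-starved 3 h, then stimulated 5 min with compounds in serum-free DMEM, top concentration 30 µM, 1/3 serial dilutions. Lysed in ice-cold buffer; p-ERK1/2 (pT202/Y204) measured by SimpleStep ELISA (OD). Expressed as increment over basal.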

[8] = AUC extrapolated in C57BL6 mouse at 10 mg/kg, ip; format: ADME, organism-based; settings: in vivo
Outline: (§5)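 Male C57BL6 mice, single intraperitoneal dose of 10 mg/kg as a clear solution in DMSO 10%/PEG400 35%/PG 25%/water 30%. 12 mice used: 9 dosed, 3 for blank plasma. Each mouse bled three times. Plasma concentration measured at eight time points over 24 h.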

[9] = target: T2, N-formyl peptide receptor 2; test: Agonist activity at human FPR2 expressed in HEK293-A cells assessed as ERK phosphorylation level incubated for 5 mins by ELISA assay; format: functional, cell-based; outline: as §4
[10] = target: T1, N-formyl peptide receptor 2 (Homo sapiens); test: Agonist activity at FPRL1 (unknown origin) expressed in CHO-K1 cells assessed as increase in calcium mobilization […] incubated for 2.5 hrs by cellular based FLIPR assay; format: functional, cell-based; settings: filed as agonist, time 0.067 hrs, in the assay text read “measured for 240 s” for “incubated for 2.5 hrs”
Outline: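 CHO-K1 cells overexpressing human FPR2 (PathHunter FPRL1 line), plated at 20,000/well in F-12 with 10% FBS and held 1 h RT, then overnight at 37 °C. Calcium 6 dye loaded 2 h at 37 °C, then 30 min RT in the dark. Compounds were half-log serially diluted from 10 mM stocks in HBSS with 20 mM HEPES. Cytosolic Ca2+ rise read on FLIPR Tetra.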

[11] = target: T2, N-formyl peptide receptor 2; test: as §1; format: functional, cell-based; settings: read-out: EC50; outline: as §2
[12] = MRT(0 to t) in C57BL6 mouse at 10 mg/kg, ip; format: ADME, organism-based; settings: in vivo; outline: as §5
[13] = Cmax in C57BL6 mouse at 10 mg/kg, ip measured upto 24 hrs; format: ADME, organism-based; design: route intraperitoneal, dose 10 mg/kg, time <=24; settings: in vivo; outline: as §5
Neutrophil = test: Inhibition of cell adhesion in human Neutrophils assessed as reduction on neutrophil at 1 to 100 uM incubated for 30 mins by DAPI staining based immunofluorescence assay; format: functional; settings: dose 1-100 µM
Outline: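 Neutrophils isolated from healthy donor blood (Polymorphprep) and suspended in HBSS/20 mM HEPES/0.25% BSA/Ca2+, pH 7.4, at 0.5 × 10⁶/mL. Pre-incubated with agonists (final 1:5 dilution) 30 min at 37 °C. Then adhered 20 min at 37 °C on plates coated with P-selectin and ICAM-1 (1 µg/mL each), BSA-blocked. PFA-fixed and DAPI-stained; four images per well counted. 3 independent experiments × 3 technical replicates.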

[14] = Half life in C57BL6 mouse at 10 mg/kg, ip; format: ADME, organism-based; settings: in vivo; outline: as §5
[15] = target: T1, N-formyl peptide receptor 2 (Homo sapiens); test: Agonist activity at human FPR2 expressed in HEK293-A cells assessed as maximal ERK phosphorylation level at 30 uM incubated for 5 mins by ELISA assay; format: functional, cell-based; settings: filed as agonist
Outline: (§6)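 HEK293A cells stably transfected with human FPR1 or FPR2, in DMEM with 10% FCS, seeded 2×10⁴/well and grown 48 h. Serum-starved 3 h, then stimulated 5 min with compounds in serum-free DMEM (1/3 serial dilutions from top concentration). W peptide was the positive control. Lysed in ice-cold buffer. p-ERK1/2 (pT202/Y204) measured by ELISA OD and expressed as increment over basal per receptor.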

[16] = target: T4, fMet-Leu-Phe receptor (Homo sapiens) (UniProt P21462); test: Agonist activity at human FPR1 expressed in HEK293-A cells assessed as maximal ERK phosphorylation level at 30 uM incubated for 5 mins by ELISA assay; format: functional, cell-based; outline: as §6
T4 sequence (whole entry): T3 sequence (P21462 whole entry)

[17] = Tmax in C57BL6 mouse at 10 mg/kg, ip; format: ADME, organism-based; settings: in vivo; outline: as §5
[18] = AUC (0 to t) in C57BL6 mouse at 10 mg/kg, ip; format: ADME, organism-based; design: dose 10 mg/kg; settings: in vivo
[19] = AUC (0 to infinity) in C57BL6 mouse at 10 mg/kg, ip; format: ADME, organism-based; design: time infinity, route intraperitoneal, dose 10 mg/kg; settings: in vivo

## CC(C)n1cc(N2CCC(NC(=O)Nc3ccc(Br)cc3)C2=O)cn1 (configuration not stated)
[1]
  Emax: inactive
[2]
  Emax: inactive
[3]
  half-life at 1 µM: 2.66 h
[4]
  solubility kinetic: 1 µM (≈ 0.406 µg/mL)
[5]
  logD: 3.7
[6]
  half-life at 1 µM: 5.37 h
[7]
  EC50: 0.884 µM

## O=C(Nc1ccc(Br)cc1)NC1CCN(c2ccccc2)C1=O (configuration not stated)
fMet-Leu-Phe receptor; read-out: EC50
  EC50: 1.74 µM
[8]
  %AUCextra: 18.17%
[9]
  EC50: 7.36 µM
[10]
  Emax: 73%
[11]
  EC50: 0.3 µM
[12]
  MRT last: 9.2 h
[13]
  Cmax: 3610 ng/mL
Neutrophil
  Activity: Dose-Dependent Effect
[3]
  half-life at 1 µM: > 6.67 h
[14]
  half-life: 9.42 h
[15]
  Emax: 69%
[16]
  Emax: 15%
[17]
  Tmax: 0.25 h
[4]
  solubility kinetic: 15 µM (≈ 5.61 µg/mL)
[5]
  logD: > 4
[6]
  half-life at 1 µM: > 6.67 h
[7]
  EC50: 0.43 µM
[18]
  AUC(0-t): 28600 ng·h/mL
[19]
  AUC(0-inf): 35000 ng·h/mL

## Cc1nn(C)cc1N1CCC(NC(=O)Nc2ccc(Br)cc2)C1=O (configuration not stated)
[1]; filed as agonist
  Emax: 98%
fMet-Leu-Phe receptor; hek293-a
  EC50: Not Active
[9]
  EC50: 4.88 µM
[11]
  EC50: 0.74 µM
[3]
  half-life at 1 µM: 2.87 h
[15]
  Emax: 90%
[16]
  Emax: inactive
[4]
  solubility kinetic: 9 µM (≈ 3.53 µg/mL)
[5]
  logD: 2.6
[6]
  half-life at 1 µM: 3.05 h
[7]
  EC50: 0.142 µM
